Hits are enriched below; roughly 1.7% of the tested compounds scored in any of these assays.
SUMO1-SIM PPI = modulators of SUMO1 protein-protein interactions, primary screen, biochemical, uHTS | Small ubiquitin-related modifier 1 (Homo sapiens), P63165 | SUMO1 binding to a labelled peptide, TR-FRET, 1 h | inhibition, % at 20 µM | 360,000 compounds, 0.33% hits; in the data active means inhibition above about 37%
Scp1 inh = Scp-1 phosphatase inhibitors, primary screen, biochemical, colorimetric, uHTS; Carboxy-terminal domain RNA polymerase II polypeptide A small phosphatase 1 (Homo …; Recombinant Scp1, phosphopeptide, malachite green phosphate absorbance; inhibition, % at 20 µM; 340,000 compounds, 0.88% hits;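 active means inhibition above about 50% at 20 µM, limit read from the data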
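Test system – truncated SCP-1 phosphatase (76-261aa) · Reagent – Phosphorylated 17-residue peptide substrate · Incubation – 45 min room-temperature reaction, 5 min colour, 30 min stabiliser · Detection – colorimetric phosphate reagent with accelerator and stabiliser, absorbance at 630 nm · Measure – % inhibition at 20 µM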
STEP inh = STEP phosphatase inhibitors, primary screen, biochemical, fluorescence intensity, uHTS; 360,000 compounds, 0.25% hits; recombinant STEP, OMFP fluorogenic substrate; Tyrosine-protein phosphatase non-receptor type 5 (Homo sapiens), P54829; inhibition, % at 20 µM;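 active means inhibition at 20 µM, scaled per plate between control wells, above about 37%, limit read from the data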
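Test system: STEP tyrosine phosphatase / Reagent: OMFP at 25 µM / Doses: 20 µM, 1% DMSO / Read-out: percent inhibition scaled to no-enzyme and uninhibited-enzyme controls, plate-pattern corrected / Detection: FITC-channel fluorescence of OMFP product / Medium: Bis-Tris buffer pH 6.0, 2.5 mM DTT, 0.005% Tween 20 / Schedule: 20 min at room temperature, dark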
DNMT1 inh = human DNMT1 methyltransferase inhibitors, primary screen, biochemical, molecular beacon, fluorescence, HinP1I cleavage, uHTS; DNA (cytosine-5)-methyltransferase 1 (Homo sapiens), P26358; inhibition (reported as % activation of signal), % at 10 µM; 360,000 compounds, 0.83% hits; AID 588458, 2011; in the data active means inhibition above about 50%
LMPTP block = LMPTP phosphatase inhibitors, primary screen, biochemical, fluorescence intensity, uHTS | Low molecular weight phosphotyrosine protein phosphatase (Homo sapiens), P24666 | AID 651560, 2012 | 360,000 compounds, 0.22% hits | inhibition, % at 20 µM | recombinant LMPTP-A, OMFP fluorogenic substrate;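 active means compounds that cut the enzyme signal by at least half of the control window in the single-dose screen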
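Test system: LMPTP-A phosphatase enzyme; input: 0.625 nM LMPTP-A final; reagent: OMFP substrate, 400 µM final; compound dosing: 20 µM single dose, 3% DMSO; incubation: 50 min dark incubation at room temperature; measured by: endpoint fluorescence intensity from OMFP dephosphorylation; measure: % inhibition relative to no-enzyme and uninhibited control wells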
Scp-1 conf = Scp-1 phosphatase inhibitors, retest, confirmation, biochemical, colorimetric, single concentration | recombinant SCP-1 catalytic domain, phosphate release, malachite green absorbance | AID 540281, 2011 | inhibition, % at 20 µM | shares compounds with Scp1 inh | 2,500 compounds, 61% hits
Scp-1 MG ctr = colorimetric readout interference by compounds, confirmation, artefact control for Scp-1 inhibitor project, biochemical, single concentration | 2,500 tested, under 10 active | apparent inhibition (interference), % at 20 µM | Colorimetric interference counterscreen, malachite green absorbance 630 nm | AID 540313, 2011 | shares compounds with Scp1 inh;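 further: compounds added after enzyme reaction finished so only phosphate colour detection is probed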
Scp1 DSF = Scp-1 binding by thermal shift, confirmation, orthogonal assay for Scp-1 inhibitor project, biophysical, differential scanning fluorimetry; shares compounds with Scp1 inh; Recombinant SCP1, Sypro Orange thermal shift Tm; thermal shift relative to vanadate control, % at 40 µM; 1,500 compounds, 25% hits;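 active means substances whose mean melting-temperature shift, as a percentage of the reference inhibitor's shift, reaches about 5.3%, limit read from the data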
DNMT1 inh conf = DNMT1 methyltransferase inhibitor retest, confirmation, biochemical, molecular beacon, fluorescence, single concentration. 2,300 compounds, 8% hits. shares compounds with DNMT1 inh. DNMT1 molecular beacon HinP1I cleavage. inhibition, % at 10 µM;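 active means average inhibition of at least 30% in the single-concentration confirmation test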
Beacon interf = counter-screen for DNMT1 inhibitors: spectral interference; 2,300 compounds, 1% hits; DNMT1 molecular beacon spectral interference counterscreen, fluorescence 485/520; activation (fluorescence interference), % at 10 µM; shares compounds with DNMT1 inh; AID 602387;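 active means activation of at least 30% at 10 µM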;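 further: DNMT1 catalytic domain with a HinP1I cleavage step and a FAM/dabcyl DNA beacon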
Each line names hits and unclear results; the compound was inactive in the other large screens (follow-up assays come after a bar, where shown).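 How the source made its calls, unless noted: active means inhibition of at least 30% at 20 µM; inactive means the rest.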

CCOc1ccc(C(C)=O)cc1N1C(=O)C2C3C=CC(C3)C2C1=O (stereo not drawn)	Scp1 inh 56, DNMT1 inh 70 | Scp-1 conf 31 | Scp-1 MG ctr inactive | Scp1 DSF inactive | DNMT1 inh conf inactive | Beacon interf inactive
CCOc1ccccc1C(O)C1=CC(=O)c2ccccc2C1=O (stereo not drawn)	Scp1 inh 75, DNMT1 inh 96 | Scp-1 conf 54 | Scp-1 MG ctr inactive | Scp1 DSF 14 | DNMT1 inh conf inactive | Beacon interf inactive
CC1CCC(NC(=O)c2cccc(S(=O)(=O)NCc3ccccc3)c2)CC1 (stereo not drawn)	none
Cc1ccc(CNC(=O)CCS(=O)(=O)c2ccc(Br)cc2)cc1	Scp1 inh 84, DNMT1 inh 89 | Scp-1 conf 76 | Scp-1 MG ctr inactive | Scp1 DSF inactive | DNMT1 inh conf inactive | Beacon interf inactive
CCCCCc1nnc(NC(=O)Cc2cccs2)s1	Scp1 inh 68.5, DNMT1 inh 59.4 | Scp-1 conf 85.3 | Scp-1 MG ctr inactive | Scp1 DSF 6.3 | DNMT1 inh conf inactive | Beacon interf inactive
Cc1ccsc1/C=C/C1=Cc2c(sc(NC(=O)CSc3n[nH]c(N)n3)c2C#N)C(C)(C)C1	Scp1 inh 58.2, DNMT1 inh 89.7 | Scp-1 conf inactive | Scp-1 MG ctr inactive | DNMT1 inh conf inactive | Beacon interf inactive
COc1ccc(C2CC(c3ccccc3)=NN2C(=O)COC(=O)c2cc(S(=O)(=O)N3CCOCC3)ccc2F)cc1 (stereo not drawn)	none
O=C(COC(=O)c1ccccc1Cl)Nc1ccc2[nH]c(=O)[nH]c2c1	none
COc1ccc(C(=O)NNC(=O)c2ccc3ccccc3c2O)cc1	none
CC(C)NC(=O)c1onc(CSc2cccc(Cl)c2)c1C(=O)O	none
CC(CNc1ccccc1O)C(=O)O (stereo not drawn)	Scp1 inh 73.1, DNMT1 inh 63.6 | Scp-1 conf 43.4 | Scp-1 MG ctr inactive | Scp1 DSF inactive | DNMT1 inh conf inactive | Beacon interf inactive
Cc1cccc(NC(=O)CNC(=O)c2cccc(-n3cccc3)c2)c1C	Scp1 inh 73, DNMT1 inh 87 | Scp-1 conf 75 | Scp-1 MG ctr inactive | Scp1 DSF inactive | DNMT1 inh conf inactive | Beacon interf inactive
O=C(CNC(=O)c1ccco1)NNC(=O)c1n[nH]c(=O)c2ccccc12	none
COc1ccc2c(c1)c(=O)oc1cc(OCC(=O)N3CCc4ccccc4C3)ccc12	Scp1 inh 81.3, DNMT1 inh 104.9, LMPTP block 62.1 | Scp-1 conf 68.5 | Scp-1 MG ctr inactive | Scp1 DSF inactive | DNMT1 inh conf inactive | Beacon interf inactive
O=C(Cc1cccs1)Nc1nnc(Cc2ccccc2)s1	Scp1 inh 81.6, DNMT1 inh 99.2 | Scp-1 conf 75.8 | Scp-1 MG ctr inactive | Scp1 DSF inactive | DNMT1 inh conf inactive | Beacon interf inactive
O=C(COC(=O)/C=C/c1ccco1)NCc1ccco1	Scp1 inh 72, DNMT1 inh 52 | Scp-1 conf 82 | Scp-1 MG ctr inactive | Scp1 DSF inactive | DNMT1 inh conf inactive | Beacon interf inactive
COc1ccc(NS(=O)(=O)c2cccc(C(=O)NN=Cc3cc(Br)c(O)c(Br)c3)c2)cc1	none
Cc1ccc(NC(=O)c2cc(-c3ccco3)nc3ccccc23)cc1S(=O)(=O)N1CCOCC1	Scp1 inh 65, DNMT1 inh 68 | Scp-1 conf 36 | Scp-1 MG ctr inactive | Scp1 DSF 7.1 | DNMT1 inh conf inactive | Beacon interf inactive
CCC1CCCCN1Cc1nc(Cc2ccccc2Cl)no1 (stereo not drawn)	none
CC1(C)C[C@H](O)[C@]2(CO)CC[C@]3(C)C(=CCC4[C@@]5(C)CC[C@H](O)C(C)(C)C5CC[C@]43C)[C@@H]2C1 (stereo partly drawn)	none
Cc1ccc(C)c(SCC(=O)OCC(=O)c2ccco2)c1	Scp1 inh 60, DNMT1 inh 81 | Scp-1 conf 69 | Scp-1 MG ctr inactive | Scp1 DSF inactive | DNMT1 inh conf inactive | Beacon interf inactive
O=C1CS/C(=N/N=C/c2ccco2)N1Cc1ccc(F)cc1	none
CC(=O)c1ccc(NC(=O)c2ccc(CNc3c(N4CCOCC4)c(=O)c3=O)cc2)cc1	none
O=C(COC(=O)c1ccc(Br)o1)NCc1ccco1	Scp1 inh 74, DNMT1 inh 58 | Scp-1 conf 65 | Scp-1 MG ctr inactive | Scp1 DSF inactive | DNMT1 inh conf inactive | Beacon interf inactive
CCOc1cc(S(=O)(=O)NCCCN2CCOCC2)ccc1F	none
O=C(COC(=O)c1ccccc1)NCc1ccco1	Scp1 inh 104, DNMT1 inh 74 | Scp-1 conf 63 | Scp-1 MG ctr inactive | Scp1 DSF inactive | DNMT1 inh conf inactive | Beacon interf inactive
O=C(COC(=O)Cc1ccc(Cl)cc1)NCc1ccco1	Scp1 inh 82, DNMT1 inh 88 | Scp-1 conf 71 | Scp-1 MG ctr inactive | Scp1 DSF inactive | DNMT1 inh conf inactive | Beacon interf inactive
O=C(NNC(=O)c1ccc(Cl)cc1Cl)c1ccc2ccccc2c1	none | Scp-1 conf inactive | Scp-1 MG ctr inactive

High-throughput results: PubChem, Sanford-Burnham Center for Chemical Genomics
